Compound activity deposited in PubChem BioAssay by The Scripps Research Institute Molecular Screening Center.
PRMT1 FP inh – blocks human protein arginine methyltransferase 1 | Q99873 | recombinant PRMT1, activity-based probe fluorescence polarization | inhibition, % at 2.79 µM | 370,000 compounds, 1.3% hits | AID 652257;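 active = inhibition above about 21% made by adding two undisclosed values, limit read from the data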
Target sequence (Q99873 whole entry, looked up): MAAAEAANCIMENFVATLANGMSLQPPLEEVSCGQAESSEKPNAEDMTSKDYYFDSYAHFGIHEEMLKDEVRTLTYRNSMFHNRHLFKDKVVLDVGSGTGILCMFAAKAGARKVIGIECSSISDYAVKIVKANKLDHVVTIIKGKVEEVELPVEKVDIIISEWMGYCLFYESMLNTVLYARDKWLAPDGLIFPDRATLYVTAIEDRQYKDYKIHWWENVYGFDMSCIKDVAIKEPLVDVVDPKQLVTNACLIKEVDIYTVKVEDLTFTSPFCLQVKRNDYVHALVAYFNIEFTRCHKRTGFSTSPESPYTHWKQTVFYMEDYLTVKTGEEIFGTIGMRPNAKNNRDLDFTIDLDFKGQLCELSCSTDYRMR
mABHD4 FP – inhibits mouse alpha/beta hydrolase domain 4 | AID 720543 | purified mABHD4, FP-Rh probe fluorescence polarization | inhibition, % at 8.92 µM | 370,000 compounds, 0.54% hits;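 active = inhibition exceeding the mean over every tested compound plus 3 SD, cut at about 30% in these data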
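Test system: mABHD4 protein; Read-out basis: % inhibition; Incubation: 45 min + 60 min at 25 °C; Repeats: single replicate; Technique: fluorescence polarization with parallel and perpendicular emission, 525/598 nm; Compound: 8.92 µM, single dose; Benchmarks: full inhibition S159A mutant plus DMSO, zero as sample-well median.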
rCAG RNA binder – molecules binding r(CAG) RNA repeats. inhibition, % at 3 µM. r(CAG) RNA repeat, TO-PRO-1 dye displacement fluorescence. 370,000 compounds, 1.3% hits. AID 651821;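 active = inhibition above the plate cutoff, the mean of all test compounds on that plate plus 3 SD, cut at about 35% in these data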;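 note: higher means more dye released from RNA so lower well fluorescence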
HTRA1 inh – blocks human HTRA1 serine peptidase | Q92743 | recombinant HTRA1, FP-rhodamine activity-based probe, fluorescence polarization | inhibition, % at 5.96 µM | 340,000 compounds, 0.5% hits | AID 504803; in the data active = inhibition above about 36%
SIAE inh – human SIAE inhibition, primary screen. SIAE FP-Rh probe binding, fluorescence polarization. inhibition, % at 9.66 µM. 370,000 compounds, 0.69% hits. AID 1053197;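 active = inhibition above a cutoff: mean of compounds within the control limits plus 3 SD of those, cut at about 17% in these data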
PRMT1 confirm – confirmation of human PRMT1 inhibitors; shares compounds with PRMT1 FP inh; recombinant His-PRMT1, activity-based probe fluorescence polarization; inhibition, % at 2.79 µM; 3,300 compounds, 42% hits;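 active = mean inhibition across replicates above the hit cutoff derived for the earlier primary screen, cut at about 22% in these data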
mABHD4 conf – confirmation of mouse ABHD4 inhibitors | shares compounds with mABHD4 FP | purified mABHD4, FP-Rh probe fluorescence polarization | inhibition, % at 8.92 µM | 1,800 compounds, 55% hits | AID 720658;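 active = mean inhibition across replicates above the hit cutoff set in the primary screen, cut at about 30% in these data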
SIAE inh conf – human SIAE inhibition, confirmation | shares compounds with SIAE inh | SIAE FP-Rh activity-based probe, fluorescence polarization | inhibition, % at 9.66 µM | 2,300 compounds, 13% hits | AID 1117263;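 active = mean inhibition of the replicates above the hit cutoff set in the primary screen, cut at about 17% in these data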;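 note: inhibitors lower polarization as more probe stays unbound to SIAE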
A number is an active result; 0 = inactive; - = no result shown; ! = repeats disagree. A selection: hits, their analogues and other compounds. The true share with any hit is near 3.3%.

SMILES	PRMT1 FP inh	mABHD4 FP	rCAG RNA binder	HTRA1 inh	SIAE inh	PRMT1 confirm	mABHD4 conf	others
Cc1ccccc1-c1n[nH]c(=S)n1/N=C/C=C/c1ccco1	29	35	0	0	0	0	32
O=C(N[C@@H](Cc1cccnc1)C(=O)N1CCC[C@H]1C(=O)NCCc1ccccc1Cl)c1ccco1	0	0	0	-	0	-	-
COc1cc(SSc2cc(OC)cc([N+](=O)[O-])c2N)c(N)c([N+](=O)[O-])c1	76	0	0	0	25	90	-	SIAE inh conf=0
CCN(CC)c1ccc(C(=C2C=CC(=[N+](CC)CC)C=C2)c2ccccc2)cc1	0	71	0	0	0	-	103
CC1OC(CC(=O)O)CC2=C1C(=O)c1c(O)cccc1C2=O (stereo not drawn)	95	40	0	0	0	46	44
O=C(O)CCCCCn1c(SCC(=O)c2ccc(O)c(O)c2)nc2ccsc2c1=O	24	34	0	0	0	-	36
CCOC(=O)c1c(C)oc2ccc(OC(=O)N3CCOCC3)cc12	0	40	0	0	0	-	40
COc1ccc(S(=O)(=O)N2CCCc3nc(-c4ccc(Br)cc4)ccc32)cc1	0	0	0	-	0	-	-
Cc1ccc(NCC(=O)c2ccc([N+](=O)[O-])cc2)cc1	-	-	-	0	-	-	-
CCOC(=O)c1[nH]c2ccc(OC)cc2c1NC(=O)/C=C/c1ccc2c(c1)OCO2	0	0	0	0	0	-	-
COc1ccc(N=Nc2nc3ccc(Br)cc3n2C)cc1	133	0	0	0	18	0	-	SIAE inh conf=0
CC1(C)C(=O)Nc2ccccc2N1C(=O)CSc1ncccn1	0	0	0	0	0	-	-
O=C(c1ccc2nc(-c3ccco3)c(-c3ccco3)nc2c1)N1CCN(c2ccccc2)CC1	54	32	0	0	32	0	0	SIAE inh conf=0
Cc1ccc2nc(-c3cccc(Cl)c3)c(Cc3ccsc3)n2c1	0	0	0	-	0	-	-
O=S1(=O)c2ccccc2N=NN1Cc1ccc(Cl)cc1	0	46	0	0	0	-	54
O=c1c(-c2cccc3ccccc23)[n+]([O-])c2ccccc2n1O	25	49	0	0	0	0	0
CC(C)C[C@@H](CO)N1CCN(CC(C)C)CCC1=O	0	0	0	0	0	-	-
O=C(CSc1ccc(-c2ccco2)nn1)NCc1ccc(F)cc1	0	0	0	0	0	-	-
O=C1CCC(C(=O)Nc2cccc(S(=O)(=O)Nc3ccccc3F)c2)=NN1	31	0	0	0	24	0	-	SIAE inh conf=0
CN1CC(=O)N2[C@@H](C[C@]3(c4c[nH]c5ccccc45)c4ccccc4N(S(=O)(=O)c4ccccc4)[C@H]23)C1=O	0	0	-	-	0	-	-
CC(=O)NC(c1ccco1)c1ccc2cccnc2c1O (stereo not drawn)	-	-	-	0	-	-	-
c1ccc(-c2nc(-c3ccccn3)nc(-c3ccccn3)n2)nc1	0	35	0	0	0	-	47
CC1CCN(C(=O)c2ccc(NS(=O)(=O)c3cccc4cccnc34)cc2)CC1	0	0	0	0	0	-	-
CCOC(=O)C(=C1Nc2ccccc2N1)n1c(-c2ccco2)nc2ccccc21	29	32	0	-	18	88	0	SIAE inh conf=0
Oc1c(C=C2N=c3ccccc3=N2)sc(=S)n1-c1ccc(F)cc1	41!	0	0	0	18!	0	-	SIAE inh conf=0
SMILES	PRMT1 FP inh	mABHD4 FP	rCAG RNA binder	HTRA1 inh	SIAE inh	PRMT1 confirm	mABHD4 conf	others
O=C1C[C@@H](O)[C@H](O)c2cccc(O)c21	0	35	0	-	0	-	0
CC(=O)C1=C(C)N(Cc2ccccc2)C(=O)N[C@H]1c1ccco1	0	0	0	0	0	-	-
O=C1C(Cl)=C(Nc2ccc(O)cc2)C(=O)c2ccccc21	36	41	0	0	0	-	54
O=C1Nc2ccccc2C1=O	0	0	0	0	0	-	-
COc1ccccc1N(O)C1CC(=O)N(c2ccc(Br)cc2)C1=O (stereo not drawn)	42	34	0	0	20	50	0	SIAE inh conf=0
CC(C)[C@H](NC(=O)C1CCCC1)C(=O)N1CCC[C@H]1C(=O)NCCc1ccccc1Cl	0	0	0	-	0	-	-
CCOC(=O)C1=C(C)OC(N)=C(C#N)C1c1cc(C)sc1C (stereo not drawn)	0	0	0	0	0	-	-
Nc1ccc2c(c1)C/C(=C/c1ccco1)C2=O	39	0	0	0	23	33	-	SIAE inh conf=0
O=S(=O)(Nc1ccc(C(O)(C(F)(F)F)C(F)(F)F)cc1)c1cccs1	0	0	-	-	0	-	-
COC(=O)C1CN(CCO)CCS(=O)(=O)N1Cc1cn(Cc2ccc(C)cc2)nn1 (stereo not drawn)	0	0	0	-	0	-	-
N/C(Cc1cccc2ccccc12)=N\OC(=O)c1ccccc1F	49	48	0	0	41	0	0	SIAE inh conf=0
COC(=O)[C@]12C[C@H](CC(=O)NCC34CC5CC(CC(C5)C3)C4)C(=O)N(Cc3ccc4c(c3)OCO4)C1=C[C@H](COCc1ccccc1)O[C@@H]2C	0	0	0	-	0	-	-
O=C(Nc1cccc(C(F)(F)F)c1)c1ccc2sc([C@@H]3O[C@H](CO)[C@H](O)[C@H](O)[C@H]3O)nc2c1	0	0	0	-	0	-	-
Cc1nn(-c2ccc(F)cc2)c2nc(N)c(C#N)c(-c3cccs3)c12	0	0	0	0	0	-	-
N#Cc1ccc(C(=O)NCC2CCN(C(=O)C(=O)c3cccs3)CC2)cc1	0	0	0	-	0	-	-
O=C(O)c1cc(-c2ccc(/C=N/NC(=S)Nc3ccccc3)o2)ccc1Cl	0	39	0	-	0	-	50
COc1ccc(S[C@]2(C(=O)N3CCOCC3)CC(=O)N(P(=O)(OC)OC)[C@@H]2c2ccc(OC)cc2)cc1	0	0	0	-	0	-	-
CC(=NNC(=S)SCc1ccccc1)c1ccccn1	0	56	0	0	0	-	0
CCN(CC)S(=O)(=O)c1ccc(N2CCOCC2)c(NC(=O)c2c3c(nc4ccccc24)CCC3)c1	0	34	0	0	0	-	30
O=C(NCCc1ccccc1)OCc1cn(Cc2ccc(F)c(F)c2)nn1	0	0	0	-	0	-	-
COc1ccccc1C1Nc2cccc3cccc(c23)N1	0	55	0	0	0	-	53
O=C(O)c1cc(O)c2c(c1)C(=O)c1cc(O)cc(O)c1C2=O	0	61	0	0	0	-	42
COc1ccc(N2COC3c4cccc5cccc(c45)C32)cc1 (stereo not drawn)	0	43	0	0	0	-	0
COc1cc(C(=O)OCC(=O)N2CCCC2=O)cc(OC)c1C	96	45	0	0	17	0	0	SIAE inh conf=0
Cc1nc(N)sc1-c1csc(Nc2cccc(O)c2)n1	25	0	0	0	17	0	-	SIAE inh conf=0
O=C(Nc1nc(-c2ccc(Br)cc2)cs1)c1cccnc1	0	0	0	0	0	-	-
NC(=S)N/N=C1\c2ccccc2-c2c(C(=O)O)cccc21	0	42	0	0	0	-	47
c1cc(CNc2ccc3c(c2)OCO3)ccn1	37	0	0	0	19	0	-	SIAE inh conf=0
